# The full list was thinned out, with hits kept by preference.
# YB-1 expression – YB-1 expression inhibition. delta delta Cp (YB-1 minus CDIP) (no concentration beside the values). U2OS, qRT-PCR YB-1 vs CDIP delta delta Cp, 16 h; hits give high values; zero = DMSO, each unit about twofold. hit rate 0.37% among 30,000;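 active = delta delta Cp rounded down to an integer at or above 3, about 3 SD of DMSO wells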;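 note: higher means less YB-1 transcript or more CDIP transcript relative to DMSO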
# T cruzi intra – inhibitors of intracellular Trypanosoma cruzi | activity score (inhibition), % at 5.01 µM | AID 651903 | hit rate 4.9% among 22,000 | intracellular Trypanosoma cruzi in host cells, plate reader; in the data active = activity score above about 55%;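 note: parasites and compound incubated about four days before reading; 0% = median of neutral control wells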
# INS-1E ATP HTS – rescue of cytokine-induced death in INS-1E beta cells; protection from cytokine-induced ATP loss, % at 10 µM; INS-1E cytokine-induced death, ATP luminescence, 48 h; normalised: neutral wells 0, positive control 100; hit rate 0.1% among 20,000; AID 488910;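 active = mean replicate protection from cytokine-induced ATP loss at least 50% and at least 75% of replicates each reaching 50%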
#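 Assay system: INS-1E rat cells / Quantity: 8000 cells per well / Medium: RPMI without phenol red, 5% FBS / Probe or stimulus: three-cytokine cocktail (IFN-γ, TNF-α, IL-1β) / Dosing: one compound concentration, pin transfer / Timing: 48 h co-treatment, 10 min post-lysis read / Technique: CellTiter-Glo luminescence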
# Active calls of the source: *; · = no result shown.
SMILES,YB-1 expression,T cruzi intra,INS-1E ATP HTS
COc1ccc(NC(=O)Nc2ccc3c(c2)CC(=O)N([C@@H](C)CO)C[C@H](C)[C@H](CN(C)S(=O)(=O)c2ccc(Cl)cc2)O3)cc1,0.17,-2,2
CN(C)CCCOc1ccc(/C=N/NC(=O)CCCCCCC(=O)Nc2ccccc2O)cc1,0.19,87*,-3
COc1ccc(CN(C)C[C@@H]2Oc3ccc(NC(=O)NC4CCCCC4)cc3C(=O)N([C@H](C)CO)C[C@@H]2C)cc1,-0.33,4,0
Cc1noc(C)c1S(=O)(=O)Nc1cccc2c1O[C@H](CN(C)S(=O)(=O)c1ccccc1)[C@H](C)CN([C@H](C)CO)C2=O,-0.18,65*,9
C[C@H]1CN([C@@H](C)CO)C(=O)c2cc(NS(=O)(=O)c3ccc(F)cc3)ccc2O[C@H]1CN(C)S(C)(=O)=O,-0.041,0,4
C[C@@H]1CN([C@H](C)CO)C(=O)Cc2cc(NS(=O)(=O)c3ccc(F)cc3)ccc2O[C@@H]1CN(C)Cc1ccc(C(=O)Nc2ccccc2N)cc1,-0.25,55,-8
C[C@H](CO)N1C[C@H](C)[C@@H](CN(C)Cc2ccc3c(c2)OCO3)Oc2ccc(NS(=O)(=O)c3ccc(F)cc3)cc2C1=O,-0.046,59*,3
C[C@@H]1CN([C@@H](C)CO)C(=O)CCCn2cc(nn2)CO[C@H]1CN(C)Cc1ccccc1C(F)(F)F,0.0056,-25,·
C[C@H]1CN([C@@H](C)CO)C(=O)c2cc(NC(=O)CCN3CCOCC3)ccc2O[C@H]1CN(C)S(=O)(=O)c1ccccc1,-0.1,-7,-5
C[C@@H]1CN([C@H](C)CO)C(=O)Cc2cc(NC(=O)Cc3ccccc3)ccc2O[C@@H]1CN(C)Cc1ccc(-c2ccccc2)cc1,0.28,72*,-62
C[C@H](CO)N1C[C@H](C)[C@@H](CN(C)CC2CCCCC2)Oc2c(NS(=O)(=O)c3cn(C)cn3)cccc2C1=O,0.6,-25,6
CC(C)NC(=O)Nc1cccc2c1O[C@H](CN(C)S(C)(=O)=O)[C@H](C)CN([C@H](C)CO)C2=O,0.076,-26,17
C[C@@H]1CN([C@@H](C)CO)C(=O)c2cccc(NC(=O)Nc3ccccc3)c2O[C@@H]1CN(C)C(=O)Nc1ccccc1,1.2,-30,0
C[C@@H]1CN([C@H](C)CO)C(=O)c2cc(NC(=O)Nc3ccccc3)ccc2O[C@@H]1CN(C)C(=O)NC1CCCCC1,-0.19,4,1
C[C@@H]1CN([C@H](C)CO)C(=O)Cc2cc(NC(=O)Nc3ccc4c(c3)OCO4)ccc2O[C@@H]1CN(C)Cc1ccccc1,-0.14,37,6
C[C@@H]1CN([C@H](C)CO)C(=O)Cc2cc(NC(=O)Nc3ccc(C(F)(F)F)cc3)ccc2O[C@H]1CN(C)Cc1ccc(C(=O)Nc2ccccc2N)cc1,-0.23,32,-9
C[C@@H]1CN([C@@H](C)CO)C(=O)c2cccc(NS(C)(=O)=O)c2O[C@@H]1CN(C)C,0.044,-17,5
C=CCNC(=O)[C@H]1[C@@H]2C(=O)O[C@@H](c3ccccc3)[C@@H](c3ccccc3)N2[C@@H](c2ccc(OCCO)cc2)[C@]12C(=O)N(C(=O)OCCOC)c1ccc(C#CC3(O)CCCCCC3)cc12,0.14,·,·
Cc1noc(C)c1S(=O)(=O)Nc1ccc2c(c1)C(=O)N([C@@H](C)CO)C[C@H](C)[C@@H](CN(C)Cc1ccc(C(F)(F)F)cc1)O2,-0.29,65*,-8
Cc1noc(C)c1S(=O)(=O)Nc1ccc2c(c1)CC(=O)N([C@H](C)CO)C[C@@H](C)[C@@H](CN(C)Cc1ccc(C(F)(F)F)cc1)O2,0.056,69*,-37
C[C@H](CO)N1C[C@H](C)[C@@H](CN(C)Cc2ccncc2)Oc2ccc(NS(=O)(=O)c3cccs3)cc2C1=O,-0.075,3,0
COc1ccc(/C=N/NC(=O)CCCCCCC(=O)Nc2ccccc2O)c(O)c1,-0.54,26,-6
C[C@@H]1CCCCO[C@H](CN(C)C(=O)Nc2ccccc2)[C@@H](C)CN([C@H](C)CO)C(=O)c2cc(NC(=O)Nc3ccccc3)ccc2O1,0.27,-10,2

# From PubChem BioAssay
